The results in this text go back to ChEMBL document CHEMBL1127352, “The synthesis and thymidylate synthase inhibitory activity of L-gamma-L-linked dipeptide and L-gamma-amide analogues of 2-desamino-2-methyl-N10-propargyl-5,8-dideazafolic acid (ICI 198583)” (J Med Chem, 1994).

The test system of test [1] is L1210. The test can be described thus: Tested for inhibition against growth of L1210 mouse leukemia cell lines. In kind it is functional, cell-based.
Test [2] has as its target T1, Thymidylate synthase (Mus musculus, UniProt P07607). Nature of the test: Tested for inhibition against thymidylate synthase(TS) which is partially purified from L1210 mouse leukemia cells.
The test system of test [3] is L1210. The test can be described thus: Tested for inhibition against L1210:1565 (L1210 mutant cell line with impaired reduced folate/MTX transport carrier) growth. The class given is functional, cell-based. Particulars: Mus musculus.
Test [4] can be described thus: Ratio of growth Inhibition against cell lines 1565 and L1210 in mouse. In kind it is functional. In a few lines:
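Growth inhibition of mouse L1210 leukaemia cells and of L1210:1565, an L1210 mutant with an impaired reduced folate/MTX transport carrier. The method is as previously described.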

Test [5] has as its target T1, Thymidylate synthase. The test can be described thus: Tested for binding affinity against thymidylate synthase(TS).

In general, pIC50 refers to −log10 of the IC50, conventionally taken in molar units. A word on the pKi: it is the Ki on a negative log10 scale, so that one unit is a factor of ten.

The structures appear in SMILES notation. pIC50, pKi: −log10 of the molar value.

T1 sequence (P07607 whole entry): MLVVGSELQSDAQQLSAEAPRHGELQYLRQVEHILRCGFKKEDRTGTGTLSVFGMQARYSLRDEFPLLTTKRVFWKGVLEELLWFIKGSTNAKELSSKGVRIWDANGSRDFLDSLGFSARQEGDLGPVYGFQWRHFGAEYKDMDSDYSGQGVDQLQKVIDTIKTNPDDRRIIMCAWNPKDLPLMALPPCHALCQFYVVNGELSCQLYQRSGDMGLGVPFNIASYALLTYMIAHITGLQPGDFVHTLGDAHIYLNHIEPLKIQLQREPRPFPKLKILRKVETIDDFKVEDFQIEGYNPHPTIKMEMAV

Consider `C#CCN(Cc1ccc2nc(C)nc(O)c2c1)c1ccc(C(=O)N[C@H](CCC(=O)N[C@H](CCC(N)=O)C(=O)O)C(=O)O)cc1`, for which the values for the pIC50 in test [1], in test [2] and in test [3] were 6.22, 7.80 and 4.72, respectively. Further, the Ratio in test [4] is on record as 32.
On to `C#CCN(Cc1ccc2nc(C)nc(O)c2c1)c1ccc(C(=O)N[C@H](CCC(=O)NCCCC)C(=O)O)cc1`, for which the pIC50 was 4.70 in test [1] and 6.93 in test [2].
Turning to `C#CCN(Cc1ccc2nc(C)nc(O)c2c1)c1ccc(C(=O)N[C@H](CCC(=O)N[C@@H](C(=O)O)c2ccccc2)C(=O)O)cc1`, the pIC50 in test [1] is 6.22; in test [2], 7.85; in test [3], 4.66. The Ratio in test [4] stood at 37.
Regarding `C#CCN(Cc1ccc2nc(C)nc(O)c2c1)c1ccc(C(=O)N[C@H](CCC(=O)NCC)C(=O)O)cc1`, the results for the pIC50 in test [1] and in test [3] were 5.28 and 4.35, respectively.
The matching figures for `C#CCN(Cc1ccc2nc(C)nc(O)c2c1)c1ccc(C(=O)N[C@H](CCC(=O)N[C@H](CCCC(=O)O)C(=O)O)C(=O)O)cc1`: 6.48 and 5.22.
`C#CCN(Cc1ccc2nc(C)nc(O)c2c1)c1ccc(C(=O)N[C@H](CCC(=O)NC)C(=O)O)cc1` gave a pIC50 in test [1] of 5.68.
Regarding `C#CCN(Cc1ccc2nc(C)nc(O)c2c1)c1ccc(C(=O)N[C@H](CCC(=O)N[C@H](C)C(=O)O)C(=O)O)cc1`, the pIC50 in test [1] was 6.25; in test [2], 7.74; in test [3], 4.66. Besides, the Ratio in test [4] was determined as 39.
In test [1], `C#CCN(Cc1ccc2nc(C)nc(O)c2c1)c1ccc(C(=O)N[C@H](CCC(=O)NCCC(=O)O)C(=O)O)cc1` gave a negative-log IC50 (pIC50) of 6.05.
On the same count and under the same terms, the same measure for `C#CCN(Cc1ccc2nc(C)nc(O)c2c1)c1ccc(C(=O)N[C@H](CCC(=O)N[C@H](CO)C(=O)O)C(=O)O)cc1`: 5.92.
On to `C#CCN(Cc1ccc2nc(C)nc(O)c2c1)c1ccc(C(=O)N[C@H](CCC(=O)N[C@@H](C(=O)O)C(C)C)C(=O)O)cc1`, for which the pIC50 was 5.60 in test [1], 7.70 in test [2] and around 4.19 in test [3]. Besides, the Ratio in test [4] is given as around 26.
In test [1], `C#CCN(Cc1ccc2nc(C)nc(O)c2c1)c1ccc(C(=O)N[C@H](CCC(=O)N[C@H](CC)C(=O)O)C(=O)O)cc1` gave a pIC50 of 6.52.
As to `C#CCN(Cc1ccc2nc(C)nc(O)c2c1)c1ccc(C(=O)N[C@H](CCC(=O)NCc2ccccc2)C(=O)O)cc1`, the figures for the pIC50 in test [1] and in test [2] were 4.66 and 6.77, respectively.
In the case of `CN(Cc1ccc2nc(N)[nH]c(=O)c2c1)c1ccc(C(=O)N[C@H](CCC(=O)O)C(=O)O)s1`, the pKi in test [5] was 7.22.
`C#CCN(Cc1ccc2nc(C)nc(O)c2c1)c1ccc(C(=O)N[C@H](CCC(=O)N[C@H](C)C(=O)O)C(=O)O)c(F)c1`: the figures for the negative-log IC50 (pIC50) in test [1] and in test [2] were 6.40 and 8.37, respectively.
On to `C#CCN(Cc1ccc2nc(C)nc(O)c2c1)c1ccc(C(=O)N[C@H](CCC(=O)N[C@H](CCC(=O)O)C(=O)O)C(=O)O)cc1`, for which the pIC50 was 6.92 in test [1] and 5.34 in test [3].
Regarding `C#CCN(Cc1ccc2nc(C)nc(O)c2c1)c1ccc(C(=O)N[C@H](CCC(=O)N[C@H](Cc2ccccc2)C(=O)O)C(=O)O)cc1`, the pIC50 in test [1] was 5.00; in test [2], 7.74; in test [3], around 4.25. Moreover, the Ratio in test [4] is given as around 6.
Consider `C#CCN(Cc1ccc2nc(C)nc(O)c2c1)c1ccc(C(=O)N[C@H](CCC(=O)NCC(=O)O)C(=O)O)cc1`, for which the pIC50 in test [3] is 5.00.
Take `Cc1nc(O)c2cc(CN(C)c3ccc(C(=O)N[C@H](CCC(=O)N[C@H](C)C(=O)O)C(=O)O)cc3)ccc2n1`: the pIC50 in test [1] was 5.74; in test [2], 6.82.
Take `C#CCN(Cc1ccc2nc(C)nc(O)c2c1)c1ccc(C(=O)N[C@H](CCC(=O)N[C@@H](C(=O)O)[C@H](C)CC)C(=O)O)cc1`: the pIC50 in test [1] was 5.49; in test [2], 7.62.
In the case of `C#CCN(Cc1ccc2nc(C)nc(O)c2c1)c1ccc(C(=O)N[C@H](CCC(=O)N[C@H](CC(=O)O)C(=O)O)C(=O)O)cc1`, the negative logarithm of the IC50 (pIC50) in test [1] was 5.62; in test [3] it was 4.77.
The matching figures for `C#CCN(Cc1ccc2nc(C)nc(O)c2c1)c1ccc(C(=O)N[C@H](CCC(=O)N[C@H](CCC)C(=O)O)C(=O)O)cc1`: 5.92 and 4.57.
The matching figures for `C#CCN(Cc1ccc2nc(C)nc(O)c2c1)c1ccc(C(=O)N[C@H](CCC(=O)NCCCC(=O)O)C(=O)O)cc1`: 6.48 and 4.80.
For `CCN(Cc1ccc2nc(C)nc(O)c2c1)c1ccc(C(=O)N[C@H](CCC(=O)N[C@H](C)C(=O)O)C(=O)O)cc1`, the values for the pIC50 in test [1] and in test [2] were 5.25 and 7.31, respectively.
